In ChEMBL document CHEMBL4184133, “Chemical Constituents and Anti-inflammatory Principles from the Fruits of Forsythia suspensa” (J Nat Prod, 2017):
≈ marks a conversion by molar mass, not a printed value.

What was measured:
Neutrophil [1] = experiment: Anti-inflammatory activity in human neutrophils assessed as inhibition of fMLP/CB-induced elastase release pre-incubated for 5 mins before fMLP/CB stimulation using MeO-Suc-Ala-Ala-Pro-Val-pnitroanilide as substrate; type: functional, cell-based
In short: (§1)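 Neutrophils were isolated by dextran sedimentation, Ficoll Hypaque centrifugation and hypotonic lysis of erythrocytes, then held in Ca2+-free HBSS pH 7.4 at 4 °C. Cells at 6 × 10^5/mL with 100 μM substrate were equilibrated 2 min at 37 °C and given compound or 0.1% DMSO vehicle for 5 min. They were activated with 100 nM fMLP plus 0.5 μg/mL cytochalasin B, and A405 was monitored continuously. Release is expressed as percent of the drug-free activated control. Mean ± SD.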

Neutrophil [2] = experiment: Anti-inflammatory activity in human neutrophils assessed as inhibition of fMLP/CB-induced superoxide anion generation by measuring superoxide dismutase SOD-inhibitable ferricytochrome c reduction incubated for 5 mins before fMLP/CB stimulation for 3 mins by spectrophotometry; type: functional, cell-based
In short: (§2)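 Same neutrophil preparation. Cells at 6 × 10^5/mL with 0.5 mg/mL ferricytochrome c and 1 mM Ca2+ were equilibrated 2 min at 37 °C and given compound or 0.1% DMSO for 5 min. Cytochalasin B (1 μg/mL) was added, then 100 nM fMLP. A550 was monitored continuously with stirring. Superoxide was calculated from the difference with versus without SOD (100 U/mL) using ε = 21.1/mM/10 mm. IC50 values are mean ± SD, n = 3.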

Neutrophil [3] = experiment: Anti-inflammatory activity in human neutrophils assessed as inhibition of fMLP/CB-induced superoxide anion generation by measuring superoxide dismutase SOD-inhibitable ferricytochrome c reduction at 10 ug/ml incubated for 5 mins before fMLP/CB stimulation for 3 mins by spectrophotometry; type: functional; in short: as §2
Neutrophil [4] = experiment: Anti-inflammatory activity in human neutrophils assessed as inhibition of fMLP/CB-induced elastase release at 10 ug/ml pre-incubated for 5 mins before fMLP/CB stimulation using MeO-Suc-Ala-Ala-Pro-Val-pnitroanilide as substrate; type: functional; in short: as §1

SMILES: C=C1CC[C@H]2[C@@](C)(COC=O)CCC[C@]2(C)[C@H]1CC/C(C)=C\C(=O)O
- IC50 (Neutrophil [1]): > 10 µg/mL
- IC50 (Neutrophil [2]): > 10 µg/mL

SMILES: CC1=C(CC/C(C)=C/C(=O)O)[C@@]2(C)CCC[C@@](C)(CO)[C@@H]2CC1=O
- IC50 (Neutrophil [1]): > 10 µg/mL
- IC50 (Neutrophil [2]): > 10 µg/mL

SMILES: C=C(C)[C@@H]1CC[C@]2(C(=O)O)CC[C@]3(C)C(CCC4[C@@]5(C)C[C@@H](O)[C@H](O)C(C)(C)C5CC[C@]43C)C12 (stereo partly drawn)
- IC50 (Neutrophil [1]): 1.9 µg/mL (≈ 4.02 µM)
- inhibition (Neutrophil [1]): Dose-dependent effect
- inhibition at 10 µg/mL (Neutrophil [3]): > 50%
- inhibition at 10 µg/mL (Neutrophil [4]): > 50%
- IC50 (Neutrophil [2]): 0.8 µg/mL (≈ 1.69 µM)
- inhibition (Neutrophil [2]): Dose-dependent effect

SMILES: COc1ccc([C@H]2OC[C@@H]3C(=O)OC[C@@H]32)cc1OC
- IC50 (Neutrophil [1]): > 10 µg/mL
- inhibition at 10 µg/mL (Neutrophil [3]): > 50%
- IC50 (Neutrophil [2]): 5.6 µg/mL (≈ 21.2 µM)
- inhibition (Neutrophil [2]): Dose-dependent effect

SMILES: COc1cc([C@H]2OC[C@H]3[C@@H]2CO[C@H]3c2ccc(OC)c(OC)c2)ccc1O [PHILLYGENIN]
- IC50 (Neutrophil [1]): > 10 µg/mL
- inhibition at 10 µg/mL (Neutrophil [3]): > 50%
- IC50 (Neutrophil [2]): 6.4 µg/mL (≈ 17.2 µM)
- inhibition (Neutrophil [2]): Dose-dependent effect

SMILES: C=C1CC[C@H]2[C@@](C)(CO)CCC[C@]2(C)[C@H]1CC/C(C)=C\C(=O)O
- IC50 (Neutrophil [1]): > 10 µg/mL
- inhibition at 10 µg/mL (Neutrophil [3]): > 50%
- IC50 (Neutrophil [2]): 2.5 µg/mL (≈ 7.8 µM)

SMILES: COc1cc([C@H]2OC[C@H]3[C@@H]2CO[C@H]3c2ccc(O)c(OC)c2)ccc1O [PINORESINOL]
- IC50 (Neutrophil [1]): > 10 µg/mL
- inhibition at 10 µg/mL (Neutrophil [3]): > 50%
- IC50 (Neutrophil [2]): 3.4 µg/mL (≈ 9.49 µM)
- inhibition (Neutrophil [2]): Dose-dependent effect

SMILES: C=C1CC[C@H]2C(C)(C)C(=O)CC[C@]2(C)[C@H]1CC/C(C)=C/C(=O)O
- IC50 (Neutrophil [1]): > 10 µg/mL
- IC50 (Neutrophil [2]): > 10 µg/mL

SMILES: C=C1CC[C@@H]2[C@](C)(CCC[C@@]2(C)C(=O)O)[C@H]1CC/C(C)=C\C(=O)O
- IC50 (Neutrophil [1]): > 10 µg/mL
- IC50 (Neutrophil [2]): > 10 µg/mL

SMILES: CC(=O)O[C@H]1CC[C@]2(C)[C@H]3CCC4[C@@H]([C@@](C)(O)CCC=C(C)C)CC[C@@]4(C)[C@]3(C)CC[C@H]2C1(C)C (stereo partly drawn)
- IC50 (Neutrophil [1]): > 10 µg/mL
- IC50 (Neutrophil [2]): > 10 µg/mL

SMILES: COc1cc([C@H]2OC[C@H]3[C@@H]2CO[C@@H]3c2ccc(O)c(OC)c2)ccc1O
- IC50 (Neutrophil [1]): > 10 µg/mL
- inhibition at 10 µg/mL (Neutrophil [3]): > 50%
- IC50 (Neutrophil [2]): 1.3 µg/mL (≈ 3.63 µM)
- inhibition (Neutrophil [2]): Dose-dependent effect

SMILES: O=C1C=CC2(O)CC(=O)OC2C1 (stereo not drawn)
- IC50 (Neutrophil [1]): > 10 µg/mL
- IC50 (Neutrophil [2]): > 10 µg/mL

SMILES: C=C1CCC2[C@@](C)(CO)CCC[C@]2(C)[C@H]1CC/C(C)=C/C(=O)O (stereo partly drawn)
- IC50 (Neutrophil [1]): > 10 µg/mL
- inhibition at 10 µg/mL (Neutrophil [3]): > 50%
- IC50 (Neutrophil [2]): 7.4 µg/mL (≈ 23.1 µM)
- inhibition (Neutrophil [2]): Dose-dependent effect

SMILES: C/C(=C\C(=O)O)CC[C@H]1C(CO)=CC[C@H]2[C@@](C)(CO)CCC[C@]12C
- IC50 (Neutrophil [1]): > 10 µg/mL
- inhibition at 10 µg/mL (Neutrophil [3]): > 50%
- IC50 (Neutrophil [2]): 8.3 µg/mL (≈ 24.7 µM)

SMILES: COC1CC[C@@](C)([C@H]2CC[C@]3(C)[C@@H]2CC[C@@H]2[C@@]4(C)CCC(OC(C)=O)C(C)(C)[C@@H]4CC[C@]23C)O1 (stereo partly drawn)
- IC50 (Neutrophil [1]): > 10 µg/mL
- IC50 (Neutrophil [2]): > 10 µg/mL

SMILES: CNC(=O)c1cc(Oc2ccc(NC(=O)Nc3ccc(Cl)c(C(F)(F)F)c3)cc2)ccn1 [SORAFENIB]
- IC50 (Neutrophil [1]): 0.9 µg/mL (≈ 1.94 µM)
- IC50 (Neutrophil [2]): 1.5 µg/mL (≈ 3.23 µM)

SMILES: COC(C)(C)/C=C/C[C@](C)(O)[C@H]1CC[C@]2(C)C1CC[C@@H]1[C@@]3(C)CC[C@H](OC(C)=O)C(C)(C)[C@@H]3CC[C@]12C (stereo partly drawn)
- IC50 (Neutrophil [1]): > 10 µg/mL
- IC50 (Neutrophil [2]): > 10 µg/mL

SMILES: C/C(=C\C(=O)O)CC[C@@]1(C)[C@H](C)CC[C@]2(C)C(C(=O)O)=CCC[C@H]12
- IC50 (Neutrophil [1]): > 10 µg/mL
- IC50 (Neutrophil [2]): > 10 µg/mL

SMILES: C[C@H]1[C@H](C)CC[C@]2(C(=O)O)CC[C@]3(C)C(=CC[C@@H]4[C@@]5(C)CC[C@H](O)C(C)(C)[C@@H]5CC[C@]43C)[C@H]12 [URSOLIC ACID]
- IC50 (Neutrophil [1]): 0.8 µg/mL (≈ 1.75 µM)
- inhibition (Neutrophil [1]): Dose-dependent effect
- inhibition at 10 µg/mL (Neutrophil [3]): > 50%
- inhibition at 10 µg/mL (Neutrophil [4]): > 50%
- IC50 (Neutrophil [2]): 0.6 µg/mL (≈ 1.31 µM)
- inhibition (Neutrophil [2]): Dose-dependent effect

SMILES: C=C1CC[C@H]2[C@](C)(CO)CCC[C@]2(C)[C@H]1CC/C(C)=C/C(=O)O
- IC50 (Neutrophil [1]): > 10 µg/mL
- IC50 (Neutrophil [2]): > 10 µg/mL

SMILES: C[C@@H]1O[C@@H](OC[C@H]2O[C@@H](OCCc3ccc(O)c(O)c3)[C@H](O)[C@@H](O)[C@@H]2OC(=O)/C=C/c2ccc(O)c(O)c2)[C@H](O)[C@H](O)[C@H]1O [FORSYTHIASIDE]
- IC50 (Neutrophil [1]): > 10 µg/mL
- inhibition at 10 µg/mL (Neutrophil [3]): > 50%
- IC50 (Neutrophil [2]): 1.4 µg/mL (≈ 2.24 µM)
- inhibition (Neutrophil [2]): Dose-dependent effect

SMILES: CC(=O)O[C@H]1CC[C@]2(C)[C@H]3CC=C4[C@@H]5CC(C)(C)CC[C@]5(C(=O)O)CC[C@@]4(C)[C@]3(C)CC[C@H]2C1(C)C [ACETYL OLEANOLIC ACID]
- IC50 (Neutrophil [1]): > 10 µg/mL
- IC50 (Neutrophil [2]): > 10 µg/mL

SMILES: CC(=O)OC1CC[C@]2(C)[C@H]3CC[C@@H]4[C@@H]([C@]5(C)CCC(=O)O5)CC[C@@]4(C)[C@]3(C)CC[C@H]2C1(C)C (stereo partly drawn)
- IC50 (Neutrophil [1]): > 10 µg/mL
- IC50 (Neutrophil [2]): > 10 µg/mL

SMILES: COc1cc(C[C@H]2COC(=O)[C@@H]2Cc2ccc(O)c(OC)c2)ccc1O [MATAIRESINOL]
- IC50 (Neutrophil [1]): 7.3 µg/mL (≈ 20.4 µM)
- inhibition (Neutrophil [1]): Dose-dependent effect
- inhibition at 10 µg/mL (Neutrophil [3]): > 50%
- inhibition at 10 µg/mL (Neutrophil [4]): > 50%
- IC50 (Neutrophil [2]): 4.3 µg/mL (≈ 12 µM)
- inhibition (Neutrophil [2]): Dose-dependent effect

SMILES: CC(=O)O[C@H]1CC[C@]2(C)[C@H]3CCC4[C@@H]([C@]5(C)CC[C@@H](O)C(C)(C)O5)CC[C@@]4(C)[C@]3(C)CC[C@H]2C1(C)C (stereo partly drawn)
- IC50 (Neutrophil [1]): > 10 µg/mL
- IC50 (Neutrophil [2]): > 10 µg/mL

SMILES: O=C(Cc1ccc(O)cc1)OC[C@H]1CC[C@@H]2C(C(=O)O)=CO[C@@H](O[C@@H]3O[C@H](CO)[C@@H](O)[C@H](O)[C@H]3O)[C@H]12
- IC50 (Neutrophil [1]): > 10 µg/mL
- IC50 (Neutrophil [2]): > 10 µg/mL
